Experimental findings from ChEMBL document CHEMBL4602616, “Design, synthesis and biological evaluation of novel indole-based oxalamide and aminoacetamide derivatives as tubulin polymerization inhibitors” (Bioorg Med Chem Lett, 2020) are described below.

Assay [1] relates to HeLa. The assay can be described thus: Antiproliferative activity against human HeLa cells assessed as reduction in cell growth after 48 hrs by MTT assay. In kind it is functional, cell-based. (In general: Tetrazolium dyes change colour on reduction, which living cells bring about.)
The target in assay [2] is T1, Tubulin (Homo sapiens) (UniProt P68371+Q9H4B7+P0DPH7+P68366+Q13509+Q71U36+P04350+Q3ZCM7+P07437+P68363+Q9BQE3+Q6PEY2+Q13885+Q9BVA1+Q9BUF5). The assay can be described thus: Inhibition of tubulin polymerization (unknown origin) at 10 uM relative to control. In kind it is protein-complex assay. The gist of the method:
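In vitro tubulin polymerization measured with compounds at a final concentration of 10 μM; result given as percent inhibition.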

In assay [3] the test system is HCT-116. In words: Antiproliferative activity against human HCT116 cells assessed as reduction in cell viability. In kind it is functional, cell-based.
The test system of assay [4] is PC-3. The assay can be described thus: Antiproliferative activity against human PC3 cells assessed as reduction in cell viability. Format: functional, cell-based.
Assay [5] concerns HeLa. In words: Antiproliferative activity against human HeLa cells assessed as reduction in cell viability. Format: functional, cell-based.
The test system of assay [6] is HeLa. In words: Induction of cell cycle arrest in human HeLa cells assessed as debris content at 15 uM after 24 hrs by PI staining based flow cytometric analysis (reference value: 0.05%). In kind it is functional. In general terms: A flow cytometer gives signals particle by particle.
The test system of assay [7] is HeLa. The assay can be described thus: Induction of cell cycle arrest in human HeLa cells assessed as accumulation at S phase at 7.5 uM after 24 hrs by PI staining based flow cytometric analysis (reference value: 18.38%). Format: functional.
Assay [8] deals with HeLa. In words: Induction of cell cycle arrest in human HeLa cells assessed as accumulation at G2/M phase at 7.5 uM after 24 hrs by PI staining based flow cytometric analysis (reference value: 11.76%). Format: functional.
Assay [9] concerns HeLa. The assay can be described thus: Induction of cell cycle arrest in human HeLa cells assessed as accumulation at G0/G1 phase at 7.5 uM after 24 hrs by PI staining based flow cytometric analysis (reference value: 69.86%). In kind it is functional.
The test system of assay [10] is HeLa. The assay can be described thus: Induction of cell cycle arrest in human HeLa cells assessed as debris content at 7.5 uM after 24 hrs by PI staining based flow cytometric analysis (reference value: 0.05%). In kind it is functional.
Assay [11] deals with HeLa. In words: Induction of cell cycle arrest in human HeLa cells assessed as accumulation at G0/G1 phase at 15 uM after 24 hrs by PI staining based flow cytometric analysis (reference value: 69.86%). Format: functional.
For assay [12], the system named is HeLa. In words: Induction of cell cycle arrest in human HeLa cells assessed as accumulation at G2/M phase at 15 uM after 24 hrs by PI staining based flow cytometric analysis (reference value: 11.76%). Format: functional.
The test system of assay [13] is HeLa. In words: Induction of cell cycle arrest in human HeLa cells assessed as accumulation at S phase at 15 uM after 24 hrs by PI staining based flow cytometric analysis (reference value: 18.38%). In kind it is functional.
Assay [14] relates to HeLa. In words: Induction of cell cycle arrest in human HeLa cells assessed as debris content at 30 uM after 24 hrs by PI staining based flow cytometric analysis (reference value: 0.05%). In kind it is functional.
In assay [15] the test system is HeLa. The assay can be described thus: Induction of cell cycle arrest in human HeLa cells assessed as accumulation at G0/G1 phase at 30 uM after 24 hrs by PI staining based flow cytometric analysis (reference value: 69.86%). Format: functional.
The test system of assay [16] is HeLa. In words: Induction of cell cycle arrest in human HeLa cells assessed as accumulation at G2/M phase at 30 uM after 24 hrs by PI staining based flow cytometric analysis (reference value: 11.76%). Format: functional.
The test system of assay [17] is HeLa. The assay can be described thus: Induction of cell cycle arrest in human HeLa cells assessed as accumulation at S phase at 30 uM after 24 hrs by PI staining based flow cytometric analysis (reference value: 18.38%). Format: functional.
Assay [18] concerns HeLa. The assay can be described thus: Induction of cell cycle arrest in human HeLa cells assessed as accumulation of cells at G2/M phase after 24 hrs by PI-staining based flow cytometric analysis. Format: functional.
The target in assay [19] is T1, Tubulin (Homo sapiens). The assay can be described thus: Inhibition of tubulin polymerization in human HeLa cells assessed as disruption of alpha tubulin at 15 to 30 uM after 12 hrs by immunofluorescence based confocal microscopy. In kind it is cell-based. The essentials:
(§1)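 HeLa cells grown on glass coverslips, incubated with compound at 15 or 30 μM for 12 h, then fixed; α- and β-tubulin visualized by immunocytochemistry and confocal microscopy, compared with untreated cells.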

Assay [20] has as its target T1, Tubulin (Homo sapiens). In words: Inhibition of tubulin polymerization in human HeLa cells assessed as disruption of beta tubulin at 15 to 30 uM after 12 hrs by immunofluorescence based confocal microscopy. Format: cell-based. The essentials:
as §1

In assay [21] the target is T1, Tubulin (Homo sapiens). The assay can be described thus: Inhibition of tubulin polymerization in human HeLa cells assessed as microtubule spindle shrinkage around nucleus at 15 to 30 uM after 12 hrs by immunofluorescence based confocal microscopy. In kind it is cell-based. The essentials:
as §1

Assay [22] addresses T1, Tubulin (Homo sapiens). In words: Inhibition of tubulin polymerization in human HeLa cells assessed as cell membrane rounding at 15 to 30 uM after 12 hrs by immunofluorescence based confocal microscopy. The essentials:
as §1

pIC50: −log10 of the molar value. Calls of active or inactive are those of the source. No cut-off for these calls is given here. A value given as a limit tells only on which side of the number the result lay.

As for `CC(=O)c1[nH]c2ccccc2c1NC(=O)C(=O)Nc1ccncc1`, in assay [1], the pIC50 was 4.20.

As to `Cc1ccc2c(NC(=O)C(=O)Nc3ccncc3)c(C(=O)c3ccccc3)[nH]c2c1`, the negative-log IC50 (pIC50) in assay [1] was 4.12.

Consider `O=C(Nc1ccccc1)C(=O)Nc1c(C(=O)C2CC2)[nH]c2ccccc12`, for which the pIC50 in [1] is < 4.00.

Regarding `Cc1ccc2c(NC(=O)C(=O)Nc3ccncc3)c(C(=O)c3ccco3)[nH]c2c1`, the pIC50 in assay [1] was 4.25.

Turning to `O=C(Nc1ccccc1)C(=O)Nc1c[nH]c2ccccc12`, in [1], the pIC50 was 4.12.

Regarding `COc1ccc(C(=O)c2[nH]c3ccccc3c2NC(=O)CNc2ccccc2C)cc1`, the pIC50 in [1] was 4.55.

With `O=C(Nc1ccccc1)C(=O)Nc1c(C(=O)c2ccccc2)[nH]c2cc(Cl)ccc12`, the pIC50 in assay [1] was 4.54.

On to `O=C(Nc1ccncc1)C(=O)Nc1c(C(=O)c2ccccc2)[nH]c2cc(Cl)ccc12`, for which the pIC50 in [1] is < 4.00.

`O=C(Nc1ccncc1)C(=O)Nc1c(C(=O)c2ccco2)[nH]c2ccccc12`: in assay [1], the negative logarithm of the IC50 (pIC50) was 4.25.

Turning to `COc1ccc(C(=O)c2[nH]c3cc(Cl)ccc3c2NC(=O)CNc2ccc(C)cc2)cc1`, the inhibition in [2] amounted to 29%. Further, the pIC50 is 4.69 in assay [3], 4.80 in [4] and 4.74 in assay [1].

`COc1ccc(NCC(=O)Nc2c(C(=O)c3ccc(OC)cc3)[nH]c3ccccc23)cc1`: the inhibition in [2] was 7%. For the same compound, the negative-log IC50 (pIC50) is 4.33 in [3], 4.36 in [4] and 4.79 in assay [1].

As to `COc1ccc(C(=O)c2[nH]c3cc(Cl)ccc3c2NC(=O)CNc2cc(OC)c(OC)c(OC)c2)cc1`, the pIC50 in assay [1] was < 4.00.

As to `CC(=O)c1[nH]c2cc(C)ccc2c1NC(=O)C(=O)Nc1ccncc1`, in [1], the pIC50 was < 4.00.

As for `O=C(Nc1ccncc1)C(=O)Nc1c(C(=O)c2ccco2)[nH]c2cc(Cl)ccc12`, the negative-log IC50 (pIC50) in assay [1] was 4.66.

Regarding `O=C(Nc1ccncc1)C(=O)Nc1c(C(=O)C2CC2)[nH]c2cc(Cl)ccc12`, the negative logarithm of the IC50 (pIC50) in assay [1] was 4.09.

For `O=C(Nc1ccncc1)C(=O)c1cn(Cc2ccc(Cl)cc2)c2ccccc12` [INDIBULIN], in assay [5], the pIC50 is 6.94.

Turning to `O=C(Nc1ccncc1)C(=O)Nc1c(C(=O)c2ccccc2)[nH]c2ccccc12`, the pIC50 in assay [1] is 4.07.

Take `Cc1ccc2c(NC(=O)C(=O)Nc3ccccc3)c(C(=O)C3CC3)[nH]c2c1`: the negative-log IC50 (pIC50) in [1] is 4.08.

Turning to `COc1cc2c(c(OC)c1OC)-c1ccc(OC)c(=O)cc1[C@@H](NC(C)=O)CC2` [COLCHICINE], the pIC50 in [3] was 6.60; in assay [1], 7.52.

In assay [2], `COc1ccc(C(=O)c2[nH]c3cc(Cl)ccc3c2NC(=O)CNc2ccc(F)cc2)cc1` gave an inhibition of 43%. Also, the values for the pIC50 in assay [3], in assay [4] and in assay [1] were 4.74, 4.66 and 4.78, respectively.

In the case of `O=C(CNc1ccccc1)Nc1c(C(=O)c2ccccc2)[nH]c2cc(Cl)ccc12`, the Activity came out at 0% in assay [6]; 17.7% in assay [7]; 14.2% in assay [8]; 68.1% in assay [9]; 0.04% in assay [10]; 64.57% in [11]. The Activity in assay [12] turned out to be 20.7%; in assay [13], 14.73%; in assay [14] it was 0.07%; in assay [15], 64.24%; in assay [16] it was 25.2%; in assay [17], 10.56%. Moreover, the Activity entry in assay [18] is “Dose-dependent effect”. The compound also gave an inhibition in [2] of 46%. Further, the negative logarithm of the IC50 (pIC50) in [3] was 4.92; in [4] it was 4.84; in [1] it was 4.81. The inhibition result in [19], in [20], in assay [21] and in assay [22] was “Active” throughout.

Take `Cc1ccc2c(NC(=O)C(=O)Nc3ccccc3)c(C(=O)c3ccccc3)[nH]c2c1`: in assay [1], the negative logarithm of the IC50 (pIC50) is 4.26.

For `O=C(Nc1ccccc1)C(=O)Nc1c(C(=O)C2CC2)[nH]c2cc(Cl)ccc12`, the pIC50 in [1] is < 4.00.

On to `CC(=O)c1[nH]c2cc(Cl)ccc2c1NC(=O)C(=O)Nc1ccncc1`, for which the pIC50 in assay [1] was 4.16.

Regarding `O=C(Nc1ccncc1)C(=O)Nc1c(C(=O)C2CC2)[nH]c2ccccc12`, the pIC50 in assay [1] was < 4.00.

Turning to `Cc1ccc2c(NC(=O)C(=O)Nc3ccncc3)c(C(=O)C3CC3)[nH]c2c1`, the negative-log IC50 (pIC50) in assay [1] is < 4.00.

Regarding `O=C(Nc1ccccc1)C(=O)Nc1c(C(=O)c2ccccc2)[nH]c2ccccc12`, in assay [1], the pIC50 is 4.20.

Regarding `O=C(Nc1ccncc1)C(=O)Nc1c[nH]c2ccccc12`, the pIC50 in assay [1] was < 4.00.

Consider `COc1cc(NCC(=O)Nc2c(C(=O)c3ccccc3)[nH]c3cc(Cl)ccc23)cc(OC)c1OC`, for which, in [1], the pIC50 is < 4.00.

Consider `Cc1ccc(C(=O)c2[nH]c3ccccc3c2NC(=O)CNc2ccccc2C)cc1`, for which the negative logarithm of the IC50 (pIC50) in assay [1] was 4.51.

In general, pIC50 refers to the negative decadic logarithm of the IC50, by convention in mol/L. Broadly, the inhibition is the drop in the measured response relative to a control, in per cent.
